Source: ChEMBL document CHEMBL1137753, “Insecticidal heterolignans--tubuline polymerization inhibitors with activity against chewing pests” (Bioorg Med Chem, 2009)
Active and inactive are the calls of the source.

Assays:
Type in all cases: functional, organism-based
[1] = system: Phaedon cochleariae; assay: Insecticidal activity against Phaedon cochleariae larvae in disk of Chinese cabbage leaf at 500 g/ha treated as spray
How it was run: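 This was sprayed on Chinese cabbage leaf disks. Once dry, disks were infested with mustard beetle larvae and mortality was scored after a set time. "+" denotes ≥80% larvae killed; n.a. denotes none killed.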

[2] = system: Spodoptera frugiperda; assay: Insecticidal activity against Spodoptera frugiperda larvae in disk of maize leaf treated as spray
[3] = system: Phaedon cochleariae; assay: Insecticidal activity against Phaedon cochleariae larvae in disk of Chinese cabbage leaf treated as spray

Row | SMILES | Activity [1] | Activity [2] | Activity [3]
1 | COc1cc(OC)cc(C2C3=C(COC3=O)Nc3cc4c(cc32)OC(F)(F)O4)c1 (centres undefined) | Active | inactive | –
2 | COc1cc(OC)cc(C2C3=C(COC3=O)Nc3c(C)cc(C)cc32)c1 (centres undefined) | – | inactive | inactive
3 | COc1cc(OC)cc(C2C3=C(COC3=O)Nc3cc(C)c(C)cc32)c1 (centres undefined) | – | inactive | inactive
4 | COc1cccc(C2C3=C(COC3=O)Nc3cc4c(cc32)OCO4)c1OC (centres undefined) | – | inactive | inactive
5 | COc1cc(OC)cc(C2C3=C(CCCC3=O)Nc3cc4c(cc32)OCO4)c1 (centres undefined) | – | inactive | inactive
6 | COc1cc(OC)cc(C2C3=C(CN(C(C)C)C3=O)Nc3cc4c(cc32)OCO4)c1 (centres undefined) | – | inactive | inactive
7 | O=C1OCC2=C1C(c1cccc(Cl)c1Cl)c1cc3c(cc1N2)OCO3 (centres undefined) | – | inactive | inactive
8 | O=C1OCC2=C1C(c1cccc(OC(F)F)c1)c1cc3c(cc1O2)OCO3 (centres undefined) | – | inactive | inactive
9 | COc1cc2c(cc1OC)N(C)C1=C(C(=O)OC1)C2c1cc(OC)c(OC)c(OC)c1 (centres undefined) | – | inactive | inactive
10 | O=C1OCC2=C1C(c1ccc(Cl)cc1)c1cc3c(cc1N2)OCO3 (centres undefined) | – | inactive | inactive
11 | COc1cc(OC)cc(C2C3=C(Nc4cc5c(cc42)OCO5)C(C)(C)COS3(=O)=O)c1 (centres undefined) | – | inactive | inactive
12 | COc1cc(C2C3=C(CN(C(=O)OC(C)(C)C)C3=O)Nc3cc4c(cc32)OCO4)cc(OC)c1OC (centres undefined) | – | inactive | inactive
13 | O=C1C2=C(C(=O)C1c1ccccc1)C(c1cccc(Cl)c1)c1cc3c(cc1N2)OCO3 (centres undefined) | – | inactive | inactive
14 | COc1cc(OC)cc(C2C3=C(COC3=O)Nc3cc(OCc4ccccc4)ccc32)c1 (centres undefined) | – | inactive | inactive
15 | O=S1(=O)CCC2=C1C(c1cccc(Cl)c1)c1cc3c(cc1N2)OCO3 (centres undefined) | – | inactive | inactive
16 | COc1cc(OC)cc(C2C3=C(COC3=O)Nc3cc(OC(F)(F)F)ccc32)c1 (centres undefined) | – | inactive | inactive
17 | COc1cc2c(cc1OC)C(c1cc(OC)c(OC)c(OC)c1)C1=C(O)OCC1=N2 (centres undefined) | – | inactive | inactive
18 | O=C1CCCC2=C1C(c1cccc(Cl)c1)c1cc3c(cc1N2)OCO3 (centres undefined) | – | inactive | inactive
19 | COc1cc(C2C3=C(COC3=O)Nc3cc(Cl)ccc32)cc(OC)c1OC (centres undefined) | – | inactive | inactive
20 | CC1(C)OC(=O)C2=C1Nc1cc3c(cc1C2c1cccc(Cl)c1)OCO3 (centres undefined) | Active | inactive | –
21 | CC1(C)OS(=O)(=O)C2=C1Nc1cc3c(cc1C2c1cccc(Cl)c1)OCO3 (centres undefined) | Active | inactive | –
22 | Cc1ccc2c(c1)N(C)C1=C(C(=O)OC1)C2c1ccc(Cl)cc1 (centres undefined) | – | inactive | inactive
23 | COc1cc(OC)cc(C2C3=C(CNC3=O)Nc3cc4c(cc32)OCO4)c1 (centres undefined) | Active | inactive | –
24 | CC1(C)NC(=O)C2=C1Nc1cc3c(cc1C2c1cccc(Cl)c1)OCO3 (centres undefined) | Active | inactive | –

Row | SMILES | Activity [1] | Activity [2] | Activity [3]
25 | COc1cc(OC)cc(C2C3=C(Nc4cc5c(cc42)OCO5)C(C)(C)NC3=O)c1 (centres undefined) | – | inactive | inactive
26 | COc1cc(C2C3=C(CNC3=O)Nc3cc4c(cc32)OCO4)cc(OC)c1OC (centres undefined) | Active | inactive | –
27 | COc1cc(OC)cc(C2C3=C(COC3=O)Nc3c(OC)ccc(OC)c32)c1 (centres undefined) | – | inactive | inactive
28 | COc1ccc(C2C3=C(O)OCC3=Nc3cc4c(cc32)OCO4)cc1 (centres undefined) | – | inactive | inactive
29 | O=C1OC2(CCCCC2)C2=C1C(c1cccc(Cl)c1)c1cc3c(cc1N2)OCO3 (centres undefined) | – | inactive | inactive
30 | CC1(C)CS(=O)(=O)C2=C1Nc1cc3c(cc1C2c1cccc(Cl)c1)OCO3 (centres undefined) | – | inactive | inactive
31 | COc1cc(OC)cc(C2C3=C(CN(C(=O)OC(C)(C)C)C3=O)Nc3cc4c(cc32)OCO4)c1 (centres undefined) | – | inactive | inactive
32 | CC1(C)CC(=O)C2=C(C1)Nc1cc3c(cc1C2c1cccc(Cl)c1)OCO3 (centres undefined) | – | inactive | inactive
33 | Clc1cccc(C2C3=C(CCC3)Nc3cc4c(cc32)OCO4)c1 (centres undefined) | – | inactive | inactive
34 | O=S1(=O)CCCC2=C1C(c1cccc(Cl)c1)c1cc3c(cc1N2)OCO3 (centres undefined) | – | inactive | inactive
35 | COc1cc(OC)cc(C2C3=C(COC3=O)Nc3cc(OC)c(OC)c(OC)c32)c1 (centres undefined) | – | inactive | inactive
36 | COc1cc(OC)cc(C2C3=C(COC3=O)Nc3cc(O)ccc32)c1 (centres undefined) | – | inactive | inactive
37 | OC1=C2C(=Nc3cc4c(cc3C2c2ccccc2)OCO4)CO1 (centres undefined) | – | – | inactive
38 | COc1cc(C2(C)C3=C(COC3=O)Nc3cc(Cl)ccc32)cc(OC)c1OC (centres undefined) | – | inactive | inactive
39 | COc1cc(OC)cc(C2C3=C(Nc4cc5c(cc42)OCO5)C(C)(C)COC3=O)c1 (centres undefined) | – | inactive | inactive
40 | COc1cc(OC)cc(C2C3=C(Nc4cc5c(cc42)OCO5)C(C)(C)ON(C)C3=O)c1 (centres undefined) | – | inactive | inactive
41 | O=C1OCC2=C1C(c1cc(Cl)cc(Cl)c1)c1cc3c(cc1O2)OCO3 (centres undefined) | – | inactive | inactive
42 | O=C1OCC2=C1C(c1cccc(Cl)c1)c1cc(Cl)ccc1N2 (centres undefined) | – | inactive | inactive
43 | CCN1C2=C(C(=O)OC2)C(c2cc(OC)cc(OC)c2)c2cc(OC)c(OC)cc21 (centres undefined) | – | inactive | inactive
44 | COc1cc(OC)cc(C2C3=C(COC3=O)Nc3cc(OCc4ccccc4)c(Br)cc32)c1 (centres undefined) | – | inactive | inactive
45 | COc1cc(OC)cc(C2C3=C(COC3=O)Nc3cc(C)cc(C)c32)c1 (centres undefined) | – | inactive | inactive
46 | O=C1OCC2=C1C(c1cc(Cl)cc(Cl)c1Cl)c1cc3c(cc1N2)OCO3 (centres undefined) | – | inactive | inactive
47 | CCOc1cc2c(cc1OCC)C(c1cc(OC)cc(OC)c1)C1=C(COC1=O)N2 (centres undefined) | – | inactive | inactive
48 | O=C1OCC2=C1C(c1cccc(OC(F)(F)F)c1)c1cc3c(cc1O2)OCO3 (centres undefined) | – | inactive | inactive

Row | SMILES | Activity [1] | Activity [2] | Activity [3]
49 | COc1cc(OC)cc(C2C3=C(COC3=O)Nc3cc(-c4ccccc4)ccc32)c1 (centres undefined) | – | inactive | inactive
50 | COc1cc(OC)cc(C2C3=C(COC3=O)Nc3cc(OC(F)F)c(OC(F)F)cc32)c1 (centres undefined) | – | inactive | inactive
51 | Clc1cccc(C2C3=C(CCCC3)Nc3cc4c(cc32)OCO4)c1 (centres undefined) | – | inactive | inactive
52 | COc1cc(C2C3=C(COC3=O)Oc3cc4c(cc32)OCO4)cc(Br)c1OC (centres undefined) | Active | inactive | –
53 | COc1ccc2c(c1)OC1=C(C(=O)OC1)C2c1cccc(Cl)c1 (centres undefined) | – | inactive | inactive
54 | O=C1OCC2=C1C(c1cccc(Br)c1)c1cc3c(cc1O2)OCO3 (centres undefined) | – | inactive | inactive
55 | COc1cc(OC)cc(C2C3=C(COC3=O)Nc3cc(C(C)(C)C)ccc32)c1 (centres undefined) | – | inactive | inactive
56 | O=C1OCC2=C1C(c1ccc3c(c1)OC(F)(F)O3)c1cc3c(cc1N2)OCO3 (centres undefined) | – | inactive | inactive
57 | CC1(c2cccc(Cl)c2)C2=C(COC2=O)Nc2ccc(Cl)cc21 (centres undefined) | – | inactive | inactive
58 | O=C1OCC2=C1C(c1cccc(Cl)c1)c1cc3c(cc1O2)OCO3 (centres undefined) | – | inactive | inactive
59 | COc1cc(OC)cc(C2C3=C(COC3=O)Nc3cc(OC)c(Cl)cc32)c1 (centres undefined) | – | inactive | inactive
60 | COc1cc(OC)cc(C2C3=C(COC3=O)Nc3cc(C)ccc32)c1 (centres undefined) | Active | – | –
61 | O=C1OCC2=C1C(c1cc(Cl)ccc1Cl)c1cc3c(cc1N2)OCO3 (centres undefined) | – | inactive | inactive
62 | O=C1OCC2=C1C(c1ccc(F)c(Br)c1)c1cc3c(cc1N2)OCO3 (centres undefined) | Active | – | –
63 | COc1cc(OC)cc(C2C3=C(COC3=O)Nc3ccc(OC(C)C)cc32)c1 (centres undefined) | – | inactive | inactive
64 | COc1cc(OC)cc(C2(C)C3=C(COC3=O)Nc3cc4c(cc32)OCO4)c1 (centres undefined) | – | inactive | inactive
65 | CC1(C)COS(=O)(=O)C2=C1Nc1cc3c(cc1C2c1cccc(Cl)c1)OCO3 (centres undefined) | Active | inactive | –
66 | COc1cc(OC)cc(C2C3=C(Nc4cc5c(cc42)OCO5)C(C)(CC(C)C)NC3=O)c1 (centres undefined) | – | inactive | inactive
67 | O=C1OCC2=C1C(c1cccc(OCCO)c1)c1cc3c(cc1N2)OCO3 (centres undefined) | – | – | inactive
68 | O=C1OC2(CCCC2)C2=C1C(c1cccc(Cl)c1)c1cc3c(cc1N2)OCO3 (centres undefined) | Active | inactive | –
69 | CC(C)(C)OC(=O)N1CC2=C(C1=O)C(c1cccc(Cl)c1)c1cc3c(cc1N2)OCO3 (centres undefined) | – | inactive | –
70 | COc1cc(OC)cc(C2C3=C(COC3=O)Oc3cc(OC)ccc32)c1 (centres undefined) | – | inactive | inactive
71 | COc1cc(OC)cc(C2C3=C(COC3=O)Nc3cc(Oc4ccccc4)ccc32)c1 (centres undefined) | – | inactive | inactive
72 | COc1cc(OC)cc(C2C3=C(COC3=O)Oc3c2ccc(OC)c3OC)c1 (centres undefined) | – | inactive | inactive
